Data set [1] addresses p38α (unphosphorylated) (UniProt Q16539). Briefly: ITC. (In general: ITC needs no label: the signal is the heat of the interaction.)
Data set [2] concerns the target T1, p38α (Homo sapiens, UniProt Q16539). Put plainly: Small angle X-ray scattering, resting-state complex with unphosphorylated p38α. Conditions: SAXS, GNOM. In a few lines:
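Unphosphorylated p38α was mixed 1:1 with PTPSL 331–655 or STEP 214–539 for 30 min on ice, then SEC-purified in 50 mM HEPES pH 6.8, 150 mM NaCl, 5 mM DTT. Samples were 0.4–4.0 mg/ml (PTPSL) or 1.0–4.0 mg/ml (STEP), filtered, flowed through a 1 mm capillary and exposed 30 s or 180 s at a synchrotron beamline. Dmax came from the P(r) function.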

Data set [3] addresses p38α (unphosphorylated) (UniProt Q16539 1-360). Put plainly: ITC.
In data set [4] the target is T1, p38α. Put plainly: Isothermal titration calorimetry. Format: binding.
The target in data set [5] is T1, p38α. Put plainly: NMR chemical shift perturbation, 2D [1H,15N] TROSY of [2H,15N]-p38α. Format: binding. Conditions: for number of p38α peaks with CSPs on complex formation / number of p38α peaks with line-widths broadened beyond detection / number of perturbed p38α peaks in fast exchange: free vs bound p38α, SEC-purified 1:1 complex, NMR buffer pH 6.8; for number of p38α peaks with CSPs on complex formation / number of p38α peaks with line-widths broadened beyond detection / number of perturbed p38α peaks in fast exchange / interaction with p38α by NMR (in words): 298 K; for interaction with p38α by NMR (in words): 2D [1H,15N] TROSY, 800 MHz, 50 mM HEPES pH 6.8, 150 mM NaCl, 5 mM dithiothreitol.

The target in data set [6] is T1, p38α. The following applies: 2011, cited from earlier work; for dephosphorylation of p38α (in words): in vitro phosphatase assays, ref Zhang et al.
The mark [7] stands for this setting: ITC, 25 °C, 10 mM Tris pH 7.5, 150 mM NaCl, 0.1 mM EDTA, 0.5 mM TCEP.

In general, Kd refers to the equilibrium constant for the complex coming apart.

p38α (unphosphorylated) (UniProt Q16539), sequence (Q16539 whole entry): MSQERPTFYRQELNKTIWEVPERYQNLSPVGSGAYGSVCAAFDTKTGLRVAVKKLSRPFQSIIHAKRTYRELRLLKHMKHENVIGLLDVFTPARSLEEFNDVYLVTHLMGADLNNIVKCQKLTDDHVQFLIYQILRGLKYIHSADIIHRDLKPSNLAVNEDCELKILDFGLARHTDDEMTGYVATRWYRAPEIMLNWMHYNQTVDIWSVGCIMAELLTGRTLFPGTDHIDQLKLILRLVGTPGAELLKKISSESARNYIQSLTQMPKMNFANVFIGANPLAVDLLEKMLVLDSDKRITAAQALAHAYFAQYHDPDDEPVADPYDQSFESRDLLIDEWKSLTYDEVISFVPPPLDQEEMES
T1 sequence (Q16539 whole entry): as above
p38α (unphosphorylated) (UniProt Q16539 1-360), sequence (Q16539 whole entry): as above

With “STEP (residues 214–539) (domain or fragment)”, in the data set with p38α (unphosphorylated) [1], the Kd worked out at 577 nM and the dH is -28.8 kcal/mol.
With STEP_(F274A/F281A) (domain or fragment), in the data set with p38α (unphosphorylated) [1], the Kd stood at 1070 nM and the dH is -24.2 kcal/mol.
For PSChimera (from UniProt Q15256 332-373), in the data set with p38α (unphosphorylated) [1], the Kd stood at 309 nM and the dH was -27.2 kcal/mol.
“p38:PTPRR: 1:1 complex of unphosphorylated p38α with PTPSL 331–655”: in the data set with p38α [2], the “Dmax (P(r) function calculation)” value is given as 105 Å and the “Rg (P(r) function calculation)” value is given as 34.1 Å.
On to STEP_(M285A/I307A) (domain or fragment), for which, in the data set with p38α (unphosphorylated) [1], the Kd worked out at 592 nM and the dH is -27.6 kcal/mol.

B1: STEP_(F281A/I307A) (domain or fragment)
chain: GLQERRGSNVSLTLDMCTPGCNEEGFGYLMSPREESAREYLLSASRVLQAEELHEKALDPFLLQAEFAEIPMNFVDPKEYDIPGLVRKNRYKTALPNPHSRVCLTSPDPDDPLSSYINANYIRGYGGEEKVYIATQGPIVSTVADFWRMVWQEHTPIIVMITNIEEMNEKCTEYWPEEQVAYDGVEITVQKVIHTEDYRLRLISLKSGTEERGLKHYWFTSWPDQKTPDRAPPLLHLVREVEEAAQQEGPHCAPIIVHCSAGIGRTGCFIATSICCQQLRQEGVVDILKTTCQLRQDRGGMIQTCEQYQFVHHVMSLYEKQLSHQS
Consider B1, for which, in the data set with p38α (unphosphorylated) [3], the Kd is 1060 ± 36 nM and the dH was -34.3 ± 1.1 kcal/mol.

B2: PTPSL (residues 332–655) (domain or fragment, UniProt Q15256 332-655, looked up)
chain: GLQERRGSNVSLTLDMSSLGNIEPFVSIPTPREKVAMEYLQSASRILTRSQLRDVVASSHLLQSEFMEIPMNFVDPKEIDIPRHGTKNRYKTILPNPLSRVCLRPKNVTDSLSTYINANYIRGYSGKEKAFIATQGPMINTVDDFWQMVWQEDSPVIVMITKLKEKNEKCVLYWPEKRGIYGKVEVLVISVNECDNYTIRNLVLKQGSHTQHVKHYWYTSWPDHKTPDSAQPLLQLMLDVEEDRLASQGRGPVVVHCSAGIGRTGCFIATSIGCQQLKEEGVVDALSIVCQLRMDRGGMVQTSEQYEFVHHALCLYESRLSAET
B2: in the data set with p38α (unphosphorylated) [3], the dissociation constant (Kd) was 382 ± 65 nM and the dH was -30.2 ± 1.5 kcal/mol. For the same molecule, the “relative binding affinity for p38α (in words)” value with p38α [4] (ITC) was “the highest affinity interaction with p38α among the KIM-PTPs”. In the data set with p38α [4] (setting [7]), this molecule returned a TΔS of -21.4 ± 1.4 kcal/mol and a ΔG of -8.8 ± 0.1 kcal/mol. In addition, in the data set with p38α [4] (ITC, relative to PTPSLKIM), the “times tighter binding to p38α than PTPSLKIM” value was ~ 7 times. In the data set with p38α [4] (relative to HePTP), the “times tighter binding to p38α than HePTP” value is roughly 6 times. In the data set with p38α [5], the “number of p38α peaks with CSPs on complex formation” value is recorded as 41 peaks, the “number of p38α peaks with line-widths broadened beyond detection” value was determined as 5 peaks and the “number of perturbed p38α peaks in fast exchange” value came out at 36 peaks. Further, the “dephosphorylation of p38α (in words)” value in the data set with p38α [6] is “the most efficient p38α phosphatase of all tested”.

B3: PTPSLCAT: PTPSLCAT (residues 361–655), catalytic domain (protein)
chain: TPREKVAMEYLQSASRILTRSQLRDVVASSHLLQSEFMEIPMNFVDPKEIDIPRHGTKNRYKTILPNPLSRVCLRPKNVTDSLSTYINANYIRGYSGKEKAFIATQGPMINTVDDFWQMVWQEDSPVIVMITKLKEKNEKCVLYWPEKRGIYGKVEVLVISVNECDNYTIRNLVLKQGSHTQHVKHYWYTSWPDHKTPDSAQPLLQLMLDVEEDRLASQGRGPVVVHCSAGIGRTGCFIATSIGCQQLKEEGVVDALSIVCQLRMDRGGMVQTSEQYEFVHHALCLYESRLSAET
With B3, the “interaction with p38α by NMR (in words)” value in the data set with p38α [5] was “no interactions between p38α and isolated PTPSLCAT were detected”.

B4: STEP: STEP (residues 214–539) (protein, UniProt P54829 214-539, looked up, fragment)
chain: TPVFDCVMDIKPEADPTSLTVKSMGLQERRGSNVSLTLDMCTPGCNEEGFGYLMSPREESAREYLLSASRVLQAEELHEKALDPFLLQAEFFEIPMNFVDPKEYDIPGLVRKNRYKTILPNPHSRVCLTSPDPDDPLSSYINANYIRGYGGEEKVYIATQGPIVSTVADFWRMVWQEHTPIIVMITNIEEMNEKCTEYWPEEQVAYDGVEITVQKVIHTEDYRLRLISLKSGTEERGLKHYWFTSWPDQKTPDRAPPLLHLVREVEEAAQQEGPHCAPIIVHCSAGIGRTGCFIATSICCQQLRQEGVVDILKTTCQLRQDRGGMI
With B4, in the data set with p38α [4] (setting [7]), the affinity, expressed as Kd, was 577 ± 71 nM; the TΔS is -20.3 ± 2.0 kcal/mol; the ΔG is -8.5 ± 0.1 kcal/mol; the ΔH is -28.8 ± 2.0 kcal/mol. For the same molecule, the “times tighter binding to p38α than STEPKIM” value with p38α [4] (ITC, relative to STEPKIM) was ~ 6 times. For the same molecule, the “additional or larger CSPs (residues) than with the corresponding KIM peptide” value with p38α [5] (comparison with p38α:STEPKIM or p38α:PTPSLKIM spectra) was “three”. Besides, in the data set with p38α [5], the “number of p38α peaks with CSPs on complex formation” value worked out at 58 peaks, the “number of p38α peaks with line-widths broadened beyond detection” value turned out to be 18 peaks and the “number of perturbed p38α peaks in fast exchange” value amounted to 40 peaks. In addition, the “kcat for dephosphorylation of p38α, fold lower than for PTPSL or HePTP” value with p38α [6] (compared with PTPSL or HePTP, ref Balasu et al., 2009, Zhang et al.) is ~ 20 fold. In the data set with p38α [6], the “dephosphorylation of p38α (in words)” value is “significantly less efficient than PTPSL and HePTP at dephosphorylating p38α”.

B5: HePTP: KIM-PTP HePTP (PTPN7, LC-PTP) (protein, UniProt P35236 1-360, looked up)
Tyrosine-protein phosphatase …: MVQAHGGRSRAQPLTLSLGAAMTQPPPEKTPAKKHVRLQERRGSNVALMLDVRSLGAVEPICSVNTPREVTLHFLRTAGHPLTRWALQRQPPSPKQLEEEFLKIPSNFVSPEDLDIPGHASKDRYKTILPNPQSRVCLGRAQSQEDGDYINANYIRGYDGKEKVYIATQGPMPNTVSDFWEMVWQEEVSLIVMLTQLREGKEKCVHYWPTEEETYGPFQIRIQDMKECPEYTVRQLTIQYQEERRSVKHILFSAWPDHQTPESAGPLLRLVAEVEESPETAAHPGPIVVHCSAGIGRTGCFIATRIGCQQLKARGEVDILGIVCQLRLDRGGMIQTAEQYQFLHHTLALYAGQLPEEPSP
As for B5, in the data set with p38α [6], the “dephosphorylation of p38α (in words)” value is “can both readily dephosphorylate p38α”.
In the data set with p38α (unphosphorylated) [3], GLQERRGSNVSLTLDMSSLGNIEPFVSIPTPREKVAMEYLQS (peptide, UniProt Q15256 332-373, looked up) [PTPSL_(KIMKIS) (residues 332–373)] registered a Kd of 1530 ± 23 nM and a dH of -38.8 ± 6.1 kcal/mol.

B6: STEPCAT: STEPCAT (residues 244–539), catalytic domain (protein, UniProt P54829 244-539, looked up, fragment)
chain: GSNVSLTLDMCTPGCNEEGFGYLMSPREESAREYLLSASRVLQAEELHEKALDPFLLQAEFFEIPMNFVDPKEYDIPGLVRKNRYKTILPNPHSRVCLTSPDPDDPLSSYINANYIRGYGGEEKVYIATQGPIVSTVADFWRMVWQEHTPIIVMITNIEEMNEKCTEYWPEEQVAYDGVEITVQKVIHTEDYRLRLISLKSGTEERGLKHYWFTSWPDQKTPDRAPPLLHLVREVEEAAQQEGPHCAPIIVHCSAGIGRTGCFIATSICCQQLRQEGVVDILKTTCQLRQDRGGMI
modifications: catalytic domain
Take B6: in the data set with p38α [5], the “interaction with p38α by NMR (in words)” value is recorded as “non-specific interactions throughout the p38α surface”.
